Bioassay records from PubChem BioAssay.
Hits are enriched below; roughly 2.6% of the tested compounds scored in any of these assays.
V1R ag counter: V1a receptor agonism, counter-screen for OXTR agonists; P37288; CHO-V1R cells, Fluo-8 calcium fluorescence, agonist mode; 0% DMSO, 100% 3 nM vasopressin; activation, % at 3 µM; actives 0.25% (n = 320,000);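 active means activation above the mean activation of all tested compounds plus 3 SD, per screening run, cut at about 20% in these data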;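 further: signal is peak over basal fluorescence ratio across a 100 second FLIPR read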
CHO parental Ca: signal in parental CHO cells, OX1R antagonist counter-screen. parental CHO-K1, ATP-induced calcium, Fluo-8 fluorescence. inhibition, % at 5.6 µM. actives 0.63% (n = 330,000);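 active means inhibition above that plate's mean sample inhibition plus 3 SD, cut at about 26% in these data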;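 further: 0% = ATP-challenged DMSO wells and 100% = DMSO wells without ATP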
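Test system: untransfected parental CHO cell line. Compound: one dose, 5.6 µM nominal. Detection: intracellular calcium via Fluo-8 no-wash fluorescent dye. Measure: % inhibition. Benchmarks: ATP-challenged DMSO wells low, unchallenged DMSO wells high.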
OX1R antag-1: antagonists of human orexin 1 receptor; O43613; CHO/OX1R cells, Fluo-8 calcium fluorescence, orexin A; inhibition, % at 5 µM; actives 0.43% (n = 330,000);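 active means inhibition above its plate's threshold, mean inhibition of all tested compounds on the plate plus 3 SD, cut at about 37% in these data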;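 further: 0% = orexin A challenge wells and 100% = SB-334867-A antagonist wells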
Target sequence (O43613 whole entry, looked up): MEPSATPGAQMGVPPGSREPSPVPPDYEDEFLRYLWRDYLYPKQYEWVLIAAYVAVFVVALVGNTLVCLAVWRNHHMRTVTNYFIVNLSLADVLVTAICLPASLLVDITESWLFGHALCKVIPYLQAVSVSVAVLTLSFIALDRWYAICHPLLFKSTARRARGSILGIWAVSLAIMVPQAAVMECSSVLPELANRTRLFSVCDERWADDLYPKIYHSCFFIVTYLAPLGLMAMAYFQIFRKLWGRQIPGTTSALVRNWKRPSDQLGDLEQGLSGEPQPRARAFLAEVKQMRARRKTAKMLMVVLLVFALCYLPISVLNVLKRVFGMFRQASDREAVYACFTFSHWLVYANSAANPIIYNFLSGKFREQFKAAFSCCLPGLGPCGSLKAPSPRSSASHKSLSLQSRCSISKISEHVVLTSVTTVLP
OX1R antag-2: blocks the human orexin 1 receptor; O43613; OX1R-expressing cells, FRET antagonist read-out; inhibition, % at 6.6 µM; actives 1.8% (n = 330,000); AID 485270; in the data active means inhibition mostly above about 38%, no sharp cut-off; inactive means mostly below about 40%;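 further: 0% = agonist challenge alone and 100% = reference antagonist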
OXTR agonist: agonists of human oxytocin receptor; P30559; CHO-OTR cells, Fluo-8 calcium fluorescence; normalized: DMSO 0%, oxytocin 100%; activation, % at 3 µM; actives 0.32% (n = 320,000); AID 2435;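 active means activation above the mean of all tested compounds plus 3 SD, cutoff set per screening run, cut at about 20% in these data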;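 further: peak over basal fluorescence ratio from a 100 s FLIPR kinetic read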
OXTR potentiate: potentiators of human oxytocin receptor; CHO-OTR cells, Fluo-8 calcium fluorescence, potentiator mode; 0% = oxytocin EC15, 100% = EC100; actives 0.061% (n = 320,000); P30559; activation, % at 3 µM;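 active means activation above that plate's cutoff, the mean activation of tested compounds plus 3 SD, cut at about 6.6% in these data, passing the limit was not always enough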;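 further: 100% uses oxytocin at 75 nM as the full agonist control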
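Assay system: CHO cell line stably expressing human OTR | Also added: Oxytocin at about EC15, sub-maximal agonist stimulus | Times: Compound 6 min at room temperature before oxytocin, 100 s read | Measured by: Fluo-8 intracellular calcium fluorescence, ex 470-495, em 515-575 nm | Controls: EC15 oxytocin alone as 0%, 75 nM oxytocin as 100%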
Active calls of the source: *.

For Nc1c(C(=O)c2ccccc2)oc2ccc(Br)cc12 the results were V1R ag counter -1, CHO parental Ca -32, OX1R antag-1 24, OX1R antag-2 59*, OXTR agonist -2 and OXTR potentiate -22.
`O=C1CN(/N=C/c2ccc([N+](=O)[O-])o2)C(=O)N1` gave V1R ag counter 0, CHO parental Ca 0, OX1R antag-1 1, OX1R antag-2 84*, OXTR agonist -1 and OXTR potentiate -3.
Screening O=c1c2c([N+](=O)[O-])cc([N+](=O)[O-])cc2sn1Cc1ccccc1 returned V1R ag counter 2, CHO parental Ca 54*, OX1R antag-1 71*, OX1R antag-2 35, OXTR agonist -1 and OXTR potentiate -5.
O=[N+]([O-])c1c(NCCCO)cc(SCc2ccco2)c2nonc12 was read as V1R ag counter 5, CHO parental Ca -4, OX1R antag-1 1, OX1R antag-2 61*, OXTR agonist 2 and OXTR potentiate -3.
`O=C(CCN1CCN(c2ccccc2)CC1)N/N=C/c1ccc([N+](=O)[O-])o1` gave V1R ag counter 0, CHO parental Ca -12, OX1R antag-1 -9, OX1R antag-2 71*, OXTR agonist 0 and OXTR potentiate -21.
Screening N#CC(C(=O)C12CC3CC(CC(C3)C1)C2)c1nc2ccccc2[nH]1 (centres undefined) returned V1R ag counter -1, CHO parental Ca -19, OX1R antag-1 2, OX1R antag-2 15, OXTR agonist -3 and OXTR potentiate -12.
For O=C1c2ccccc2-c2onc3ccc(NCCCn4ccnc4)c1c23 the results were V1R ag counter 45*, CHO parental Ca 40*, OX1R antag-1 57*, OX1R antag-2 46*, OXTR agonist 82* and OXTR potentiate -11.
For NC(=O)C(CC(=O)O)NC(=O)[C@@H]1CCOc2c(I)cc([N+](=O)[O-])cc2C(=O)N[C@@H](CCC(=O)O)C(=O)N[C@@H](CO)C(=O)N1 (some centres undefined) the results were V1R ag counter 1, CHO parental Ca -4, OX1R antag-1 2, OX1R antag-2 70*, OXTR agonist -1 and OXTR potentiate -12.
Screening Cc1ccc(C)c(N2CCN(C(=O)CNS(=O)(=O)c3cccs3)CC2)c1 returned V1R ag counter 3, CHO parental Ca -20, OX1R antag-1 5, OX1R antag-2 13, OXTR agonist 2 and OXTR potentiate -4.
For COc1cccc(CCNC(=O)CCc2nnc(Cc3cc(OC)ccc3OC)o2)c1 the results were V1R ag counter 1, CHO parental Ca -2, OX1R antag-1 -22, OX1R antag-2 11, OXTR agonist 0 and OXTR potentiate -8.
For CCc1cc[n+](-c2nc3ccccc3nc2C(=C=[N-])C#N)cc1 the results were V1R ag counter 0, CHO parental Ca -2, OX1R antag-1 -14, OX1R antag-2 74*, OXTR agonist 1 and OXTR potentiate 5.
COc1ccc(C(=O)COC(=O)[C@@H](NS(=O)(=O)c2ccccc2)C(C)C)cc1 was read as V1R ag counter 2, CHO parental Ca -26, OX1R antag-1 -12, OX1R antag-2 9, OXTR agonist 0 and OXTR potentiate -5.
For Cc1ccc(NC2=C(N3CCCCC3)C(=O)c3ccccc3C2=O)cc1 the results were V1R ag counter 0, CHO parental Ca -14, OX1R antag-1 -25, OX1R antag-2 13, OXTR agonist -1 and OXTR potentiate -4.
For Cc1cccc(Nc2nc(-c3c(C)nc4ccccn34)cs2)c1 the results were V1R ag counter 5, CHO parental Ca 43*, OX1R antag-1 70*, OX1R antag-2 32, OXTR agonist 7 and OXTR potentiate -9.
For O=[N+]([O-])c1cc(-c2nc(-c3ccncc3)no2)ccc1Cl the results were V1R ag counter 1, CHO parental Ca 3, OX1R antag-1 -2, OX1R antag-2 59, OXTR agonist -1 and OXTR potentiate 5.
`Nc1nc(-c2ccccc2)nc(-c2ccccc2O)n1` gave V1R ag counter 1, CHO parental Ca -9, OX1R antag-1 7, OX1R antag-2 52*, OXTR agonist 1 and OXTR potentiate -3.
C[C@H](CO)N1C[C@H](C)[C@@H](CN(C)C(=O)NC2CCCCC2)Oc2c(NC(=O)Nc3ccc(C(F)(F)F)cc3)cccc2C1=O was read as V1R ag counter 4, CHO parental Ca -17, OX1R antag-1 -24, OX1R antag-2 -2, OXTR agonist 1 and OXTR potentiate 1.
O=[N+]([O-])c1cc([N+](=O)[O-])c2nonc2c1Nc1ccc(O)cc1 was read as V1R ag counter 1, CHO parental Ca 1, OX1R antag-1 6, OX1R antag-2 76*, OXTR agonist -1 and OXTR potentiate -3.
Cc1sc2nc(CSC(C)C(=O)Nc3ccc(C#N)cc3)[nH]c(=O)c2c1C (centres undefined) was read as V1R ag counter 0, CHO parental Ca -15, OX1R antag-1 3, OX1R antag-2 22, OXTR agonist 1 and OXTR potentiate 6.
Screening O=C(COc1ccc2c(c1)OCO2)Nc1ccccc1F returned V1R ag counter 1, CHO parental Ca -10, OX1R antag-1 -3, OX1R antag-2 8, OXTR agonist 0 and OXTR potentiate -1.
For COc1cc(/C=N/NC(=O)c2ccc(C)nc2)cc([N+](=O)[O-])c1O the results were V1R ag counter 0, CHO parental Ca -16, OX1R antag-1 -24, OX1R antag-2 43*, OXTR agonist 1 and OXTR potentiate -1.
COc1ccc(S(=O)(=O)N2CCN(CC(=O)c3[nH]c(C)c(C(C)=O)c3C)CC2)cc1OC was read as V1R ag counter 1, CHO parental Ca -17, OX1R antag-1 -32, OX1R antag-2 7, OXTR agonist -1 and OXTR potentiate -4.
COc1ccc(-c2nc3ncccc3o2)cc1NC(=O)c1cccs1 was read as V1R ag counter 2, CHO parental Ca -17, OX1R antag-1 -26, OX1R antag-2 20, OXTR agonist 3 and OXTR potentiate -12.
Cc1cc(O)ccc1N1C(=O)c2cccc3cc([N+](=O)[O-])cc(c23)C1=O was read as V1R ag counter 1, CHO parental Ca -15, OX1R antag-1 -26, OX1R antag-2 59, OXTR agonist 0 and OXTR potentiate 7.
CC(=O)c1ccc2c3c(cccc13)C(=O)N(c1c(C)nn(C)c1C)C2=O was read as V1R ag counter 3, CHO parental Ca -12, OX1R antag-1 -15, OX1R antag-2 67*, OXTR agonist 2 and OXTR potentiate 2.
